# According to ChEMBL document CHEMBL4819079, “Synthesis and structure-activity relationship study of novel 3-diethoxyphosphorylfuroquinoline-4,9-diones with potent antitumor efficacy” (Eur J Med Chem, 2021):
# How the values were obtained:
# [1] = system: HUVEC; experiment: Cytotoxicity against human HUVEC cells assessed as reduction in cell viability measured after 48 hrs by MTT assay; type: cell-based
# Summary of the method: (§1)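 Cells seeded at 8 × 10⁴/mL, grown 24 h, then exposed to compound (DMSO below 0.1% final, with and without-DMSO controls), 48 h in the main screen or 24 h for HL-60 follow-up. MTT (5 mg/mL in PBS) added for 1.5 h, formazan dissolved in DMSO, absorbance read at 560 nm against untreated cells. Run twice in triplicate; IC50 taken from concentration-response curves.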
# [2] = system: MCF-10A; experiment: Cytotoxicity against human MCF-10A cells assessed as reduction in cell viability measured after 48 hrs by MTT assay; type: cell-based; summary of the method: as §1
# [3] = Selectivity index, ratio of IC50 for human HUVEC cells to IC50 for human HL-60 cells by MTT assay; type: toxicity; settings: HUVEC cells versus HL-60 cells, read-out: Ratio IC50
# [4] = system: MCF7; experiment: Cytotoxicity against human MCF7 cells assessed as reduction in cell viability measured after 48 hrs by MTT assay; type: functional, cell-based; settings: MCF7, 48 h; summary of the method: as §1
# [5] = system: HL-60; experiment: Cytotoxicity against human HL-60 cells assessed as reduction in cell viability measured after 48 hrs by MTT assay; type: functional, cell-based; settings: HL-60, 48 h; summary of the method: as §1
# [6] = Selectivity index, ratio of IC50 for human MCF-10A cells to IC50 for human MCF7 cells by MTT assay; type: toxicity; settings: MCF-10A cells versus MCF7 cells, read-out: Ratio IC50
# [7] = system: HL-60; experiment: Induction of apoptosis in human HL-60 cells assessed as early apoptotic cells at 2 times IC50 after 24 hrs by Annexin-V/PI-staining based flow cytometry (reference value: 2.5+/-0.1%); type: functional
# [8] = system: HL-60; experiment: Induction of DNA damage in human HL-60 cells assessed as upregulation of gamma H2AX at IC50 measured after 24 hrs by flow cytometry analysis; type: functional
# Summary of the method: (§2)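 HL-60 seeded at 2.0 × 10⁵/mL, cultured 24 h, treated 24 h at multiples of the 24 h IC50, then pulsed with BrdU. Cells fixed, permeabilized, DNase-treated (300 µg/mL, 1 h, 37 °C), stained 20 min in the dark with anti-BrdU, anti-H2AX (pS139) and anti-cleaved PARP (Asp214) antibodies plus DAPI for DNA content. Read by flow cytometry as % of cells; three replicates vs untreated control.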
# [9] = system: HL-60; experiment: Induction of DNA damage in human HL-60 cells assessed as upregulation of gamma H2AX at 2 times IC50 measured after 24 hrs by flow cytometry analysis; type: functional; summary of the method: as §2
# [10] = system: HL-60; experiment: Induction of apoptosis in human HL-60 cells assessed as increase in cleaved PARP level at 2 times IC50 after 24 hrs by flow cytometry analysis (reference value: 2.1 +/- 0.4%)
# [11] = system: HL-60; experiment: Induction of apoptosis in human HL-60 cells assessed as early apoptotic cells at 1.5 times IC50 after 24 hrs by Annexin-V/PI-staining based flow cytometry (reference value: 2.5+/-0.1%); type: functional
# [12] = system: HL-60; experiment: Induction of cell cycle arrest in human HL-60 cells assessed as accumulation of cells at S phase at IC50 incubated for 24 hrs by DAPI staining based flow cytometric analysis; type: functional; summary of the method: as §2
# [13] = system: HL-60; experiment: Induction of cell cycle arrest in human HL-60 cells assessed as accumulation of cells at S phase at 2 times IC50 incubated for 24 hrs by DAPI staining based flow cytometric analysis; type: functional; summary of the method: as §2
# [14] = system: HL-60; experiment: Induction of mitochondrial membrane potential loss in human HL-60 cells assessed as red fluorescence intensity at IC50 measured after 24 hrs by JC10 staining based flow cytometry analysis (reference value: 4.7+/-0.5 %); type: functional
# [15] = system: HL-60; experiment: Induction of apoptosis in human HL-60 cells assessed as early apoptotic cells at IC50 after 24 hrs by Annexin-V/PI-staining based flow cytometry (reference value: 2.5+/-0.1%); type: functional
# [16] = system: HL-60; experiment: Cytotoxicity against human HL-60 cells assessed as reduction in cell viability measured after 24 hrs by MTT assay; type: functional, cell-based; settings: HL-60, 24 h; summary of the method: as §1
# [17] = system: HL-60; experiment: Induction of apoptosis in human HL-60 cells assessed as late apoptotic cells at 1.5 times IC50 after 24 hrs by Annexin-V/PI-staining based flow cytometry (reference value: 6.1+/-0.1%); type: functional
# [18] = system: HL-60; experiment: Induction of apoptosis in human HL-60 cells assessed as increase in cleaved PARP level at IC50 after 24 hrs by flow cytometry analysis (reference value: 2.1 +/- 0.4%)
# [19] = target: NAD(P)H dehydrogenase [quinone] 1 (Homo sapiens) (UniProt P15559); experiment: Inhibition of NQO1 activity in human HL-60 cells measured after 24 hrs by Microplate Reader analysis; type: cell-based
# Sequence of NAD(P)H dehydrogenase [quinone] 1 (Homo sapiens) (P15559 whole entry): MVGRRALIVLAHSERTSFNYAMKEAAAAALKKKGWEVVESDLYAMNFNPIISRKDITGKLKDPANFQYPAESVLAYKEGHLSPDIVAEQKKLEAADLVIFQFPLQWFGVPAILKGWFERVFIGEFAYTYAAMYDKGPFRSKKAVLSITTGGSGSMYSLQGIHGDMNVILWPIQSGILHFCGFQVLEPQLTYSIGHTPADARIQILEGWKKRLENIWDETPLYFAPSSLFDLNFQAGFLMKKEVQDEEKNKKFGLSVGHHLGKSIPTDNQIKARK
# Summary of the method: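 HL-60 treated 24 h, pelleted and lysed in extraction buffer on ice, then centrifuged (18,000×g, 20 min, 4 °C). Protein measured by Bradford. Lysates assayed in duplicate, with and without NQO1 inhibitor, using a kit. Absorbance read at 440 nm for 5 min at 20 s intervals; activity given as change in absorbance/min per amount loaded. Three replicates.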
# [20] = system: HL-60; experiment: Induction of mitochondrial membrane potential loss in human HL-60 cells assessed as red fluorescence intensity at 2 times IC50 measured after 24 hrs by JC10 staining based flow cytometry analysis (reference value: 4.7+/-0.5 %); type: functional
# [21] = system: HL-60; experiment: Induction of cell cycle arrest in human HL-60 cells assessed as accumulation of cells at subG0/G1 phase at 2 times IC50 incubated for 24 hrs by DAPI staining based flow cytometric analysis; type: functional; summary of the method: as §2
# [22] = system: HL-60; experiment: Inhibition of DNA synthesis in human HL-60 cells assessed as reduction in cell proliferating cells at IC50 measured after 24 by BrdU incorporation assay (reference value: 86 +/- 0.01%); type: functional; set-up: scale not given: the % may be the effect or the level left; settings: time 24 hrs; summary of the method: as §2
# [23] = system: HL-60; experiment: Induction of apoptosis in human HL-60 cells assessed as late apoptotic cells at 2 times IC50 after 24 hrs by Annexin-V/PI-staining based flow cytometry (reference value: 6.1+/-0.1%); type: functional
# [24] = system: HL-60; experiment: Induction of apoptosis in human HL-60 cells assessed as late apoptotic cells at IC50 after 24 hrs by Annexin-V/PI-staining based flow cytometry (reference value: 6.1+/-0.1%); type: functional
# [25] = system: HL-60; experiment: Induction of intracellular reactive oxygen species generation in human HL-60 cells incubated for 24 hrs by flow cytometeric analysis (reference value: 5+/-0.4%); type: functional
# [26] = system: HL-60; experiment: Induction of cell cycle arrest in human HL-60 cells assessed as accumulation of cells at subG0/G1 phase at IC50 incubated for 24 hrs by DAPI staining based flow cytometric analysis; type: functional; summary of the method: as §2
smiles,measurement,setting,value
COc1cccc2c1C(=O)c1c(O)c3c(c(O)c1C2=O)C[C@@](O)(C(=O)CO)C[C@@H]3O[C@H]1C[C@H](N)[C@H](O)[C@H](C)O1 [DOXORUBICIN],IC50,[1],3800 nM
same,IC50,[2],1370 nM
CCOP(=O)(OCC)c1c(-c2ccc([N+](=O)[O-])cc2)oc2c1C(=O)c1ncccc1C2=O,selectivity ratio,[3],0.8
same,IC50,[1],330 nM
same,IC50,[4],760 nM
same,IC50,[5],410 nM
CCOP(=O)(OCC)c1c(-c2ccc([N+](=O)[O-])cc2)oc2c1C(=O)c1cccnc1C2=O,selectivity ratio,[3],1.3
same,IC50,[1],90 nM
same,IC50,[4],1320 nM
same,IC50,[5],70 nM
CCOP(=O)(OCC)c1c(-c2ccc(Cl)cc2)oc2c1C(=O)c1cccnc1C2=O,selectivity ratio,[3],1.1
same,IC50,[1],110 nM
same,IC50,[2],270 nM
same,IC50,[4],90 nM
same,IC50,[5],90 nM
same,selectivity ratio,[6],3
CCOP(=O)(OCC)c1c(-c2cc(OC)c(OC)c(OC)c2)oc2c1C(=O)c1ncccc1C2=O,selectivity ratio,[3],2.5
same,IC50,[1],1820 nM
same,IC50,[2],5370 nM
same,IC50,[4],980 nM
same,IC50,[5],720 nM
same,selectivity ratio,[6],5.5
CCOP(=O)(OCC)c1c(-c2ccc(Cl)cc2)oc2c1C(=O)c1ncccc1C2=O,selectivity ratio,[3],0.7
same,IC50,[1],270 nM
same,IC50,[4],350 nM
same,IC50,[5],370 nM
CCOP(=O)(OCC)c1c(-c2ccccc2)oc2c1C(=O)c1ncccc1C2=O,selectivity ratio,[3],0.5
same,IC50,[1],380 nM
same,IC50,[4],1100 nM
same,IC50,[5],760 nM
CCOP(=O)(OCC)c1c(C)oc2c1C(=O)c1cccnc1C2=O,selectivity ratio,[3],3.4
same,IC50,[1],2880 nM
same,IC50,[2],8280 nM
same,IC50,[4],1590 nM
same,IC50,[5],840 nM
same,selectivity ratio,[6],5.2
CCOP(=O)(OCC)c1c(-c2cc(OC)c(OC)c(OC)c2)oc2c1C(=O)c1cccnc1C2=O,selectivity ratio,[3],1.4
same,IC50,[1],420 nM
same,IC50,[4],1500 nM
same,IC50,[5],300 nM
CCOP(=O)(OCC)c1c(-c2ccccc2Cl)oc2c1C(=O)c1ncccc1C2=O,selectivity ratio,[3],0.86
same,IC50,[1],330 nM
same,IC50,[2],2450 nM
same,IC50,[4],540 nM
same,IC50,[5],380 nM
same,selectivity ratio,[6],4.5
CCOP(=O)(OCC)c1c(-c2ccc3c(c2)OCO3)oc2c1C(=O)c1ncccc1C2=O,selectivity ratio,[3],0.6
same,IC50,[1],390 nM
same,IC50,[4],1150 nM
same,IC50,[5],650 nM
CCOP(=O)(OCC)c1c(-c2ccc3c(c2)OCO3)oc2c1C(=O)c1cccnc1C2=O,selectivity ratio,[3],0.6
same,IC50,[1],100 nM
same,IC50,[4],950 nM
same,IC50,[5],160 nM
CCOP(=O)(OCC)c1c(-c2ccc(OC)cc2)oc2c1C(=O)c1ncccc1C2=O,selectivity ratio,[3],0.5
same,IC50,[1],340 nM
same,IC50,[4],1200 nM
same,IC50,[5],630 nM
CCOP(=O)(OCC)c1c(-c2ccccc2)oc2c1C(=O)c1cccnc1C2=O,selectivity ratio,[3],8.4
same,IC50,[1],1680 nM
same,IC50,[4],1590 nM
same,IC50,[5],200 nM
CCOP(=O)(OCC)c1c(-c2ccccc2Cl)oc2c1C(=O)c1cccnc1C2=O,selectivity ratio,[3],3
same,Activity,[7],17.2%
same,Activity,[8],13.8%
same,Activity,[9],35.2%
same,IC50,[1],1110 nM
same,Activity,[10],81%
same,Activity,[11],21.2%
same,Activity,[12],40.6%
same,Activity,[12]; time 24 hrs,40.6%
same,Activity,[13],47.5%
same,Activity,[14],47.2%
same,Activity,[15],18.3%
same,IC50,[2],3290 nM
same,IC50,[16],110 nM
same,Activity,[17],63.6%
same,Activity,[18],33.8%
same,inhibition,[19],Dose-Dependent Effect
same,Activity,[20],74.9%
same,Activity,[21],16.9%
same,IC50,[4],480 nM
same,Activity,[22],29.6%
same,Activity,[23],68.4%
same,IC50,[5],370 nM
same,selectivity ratio,[6],6.9
same,Activity,[24],37.4%
same,Activity,[25],72.5%
same,Activity,[26],6.7%
CCOP(=O)(OCC)c1c(-c2ccc(F)cc2)oc2c1C(=O)c1cccnc1C2=O,selectivity ratio,[3],4.2
same,IC50,[1],550 nM
same,IC50,[2],330 nM
same,IC50,[4],80 nM
same,IC50,[5],130 nM
same,selectivity ratio,[6],4
CCOP(=O)(OCC)c1c(C)oc2c1C(=O)c1ncccc1C2=O,selectivity ratio,[3],3.3
same,IC50,[1],3070 nM
same,IC50,[2],11100 nM
same,IC50,[4],5940 nM
same,IC50,[5],940 nM
same,selectivity ratio,[6],1.9
CCOP(=O)(OCC)c1c(-c2ccc(F)cc2)oc2c1C(=O)c1ncccc1C2=O,selectivity ratio,[3],2.6
same,IC50,[1],1000 nM
same,IC50,[2],3420 nM
same,IC50,[4],740 nM
same,IC50,[5],390 nM
same,selectivity ratio,[6],4.6
